Source: ChEMBL document CHEMBL1255355, “Characterization of a naturally occurring class D beta-lactamase from Achromobacter xylosoxidans” (Antimicrob Agents Chemother, 2008)
≈ marks a conversion by molar mass, not a printed value. Calls of active or inactive are those of the source. The rule behind the calls is not given here.

What was measured:
[1] = tested on: Achromobacter xylosoxidans; test: Antibacterial activity against Achromobacter xylosoxidans CIP69598 by agar dilution method; type: functional
Outline: (§1)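 MICs of β-lactams measured by agar dilution, with interpretation per CLSI guidelines. Combination tests used clavulanic acid or tazobactam at a fixed 4 μg/ml. Reference strain CIP69598 and clinical isolates MER, TB1, LOL and DUC, identified by API 32-GN. Cultures routinely grown in TS broth at 37°C.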

[2] = tested on: Achromobacter xylosoxidans; test: Activity of Achromobacter xylosoxidans CIP69598 beta-lactamase OXA-114a expressed in Escherichia coli TOP10 assessed as compound hydrolysis
Outline: (§2)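 OXA-114a purified from E. coli TOP10(p6S3) grown overnight in TS broth with kanamycin 30 μg/ml and ampicillin 50 μg/ml, by sonication, spermine, Q-Sepharose (pH 8.8) and S-Sepharose (pH 6.5) steps. Initial hydrolysis rates read by UV spectrophotometry at 30°C in 100 mM Tris-H2SO4-300 mM K2SO4 pH 7.0 with 10 mM NaHCO3. kcat and Km are means of three independent experiments.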

[3] = tested on: Achromobacter xylosoxidans; test: Antibacterial activity against Achromobacter xylosoxidans TB1 by agar dilution method; type: functional; outline: as §1
[4] = tested on: Achromobacter xylosoxidans; test: Antibacterial activity against Achromobacter xylosoxidans MER by agar dilution method; type: functional; outline: as §1
[5] = tested on: Achromobacter xylosoxidans; test: Antibacterial activity against Achromobacter xylosoxidans DUC by agar dilution method; type: functional; outline: as §1
[6] = tested on: Achromobacter xylosoxidans; test: Induction of Achromobacter xylosoxidans CIP69598 beta-lactamase OXA-114a expressed in Escherichia coli TOP10 assessed as imipenem hydrolysis
Outline: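 Hydrolysis measured with 100 μM benzylpenicillin or imipenem as substrate. One unit hydrolyzes 1 μmol substrate/min. Protein measured against a bovine albumin standard.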

[7] = tested on: Achromobacter xylosoxidans; test: Antibacterial activity against Achromobacter xylosoxidans LOL by agar dilution method; type: functional; outline: as §1
Escherichia coli [8] = test: Antibacterial activity against Escherichia coli TOP10 by agar dilution method; type: functional
Outline: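 MIC determined by agar dilution; results interpreted per CLSI guidelines. E. coli TOP10 serves as the cloning host. Bacteria were routinely grown in Trypticase soy broth at 37°C.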

Escherichia coli [9] = test: microbe, parasite or virus in culture; type: functional; conditions: TOP10
[10] = tested on: Achromobacter xylosoxidans; test: Ratio of Kcat to Km for Achromobacter xylosoxidans CIP69598 beta-lactamase OXA-114a expressed in Escherichia coli TOP10; set-up: unit not given here; outline: as §2
Escherichia coli [11] = test: Antibacterial activity against Escherichia coli TOP10 in presence of 4 ug/ml Tazobactam by agar dilution method; type: functional
Outline: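 Plasmid-free E. coli TOP10 cloning host, tested by agar dilution MIC with tazobactam at a fixed 4 μg/ml and interpreted per CLSI guidelines. Cultures were routinely grown in Trypticase soy broth at 37°C.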

[12] = tested on: Achromobacter xylosoxidans; test: Antibacterial activity against Achromobacter xylosoxidans DUC in presence of 4 ug/ml Tazobactam by agar dilution method; type: functional; outline: as §1
[13] = tested on: Achromobacter xylosoxidans; test: Antibacterial activity against Achromobacter xylosoxidans MER in presence of 4 ug/ml Tazobactam by agar dilution method; type: functional; outline: as §1
Escherichia coli [14] = test: Antibacterial activity against Escherichia coli TOP10 harboring recombinant p6S3 expressing beta lactamase OXA-114a in presence of 4 ug/ml Tazobactam by agar dilution method; type: functional
Outline: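 MICs by agar dilution, with tazobactam held at a fixed 4 μg/ml and results read against CLSI guidelines. Strain is E. coli TOP10 carrying p6S3, a kanamycin-resistant pBK-CMV vector holding a partial Sau3AI fragment of A. xylosoxidans CIP69598 genomic DNA. It was selected on ticarcillin 50 mg/liter plus kanamycin 30 mg/liter. Cultures were routinely grown in TS broth at 37°C.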

[15] = Inhibition of Achromobacter xylosoxidans CIP69598 beta-lactamase OXA-114a expressed in Escherichia coli TOP10 assessed as reduction of benzyl-penicillin hydrolysis
Outline: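 Ki obtained by competition with benzylpenicillin as reporter substrate. Purified enzyme, 30°C, 100 mM Tris-H2SO4-300 mM K2SO4 pH 7.0 with 10 mM NaHCO3. Initial rates read by UV spectrophotometry. Means of three independent experiments.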

[16] = tested on: Achromobacter xylosoxidans; test: Antibacterial activity against Achromobacter xylosoxidans LOL in presence of 4 ug/ml Tazobactam by agar dilution method; type: functional; outline: as §1
[17] = tested on: Achromobacter xylosoxidans; test: Antibacterial activity against Achromobacter xylosoxidans TB1 in presence of 4 ug/ml Tazobactam by agar dilution method; type: functional; outline: as §1
[18] = tested on: Achromobacter xylosoxidans; test: Antibacterial activity against Achromobacter xylosoxidans CIP69598 in presence of 4 ug/ml Tazobactam by agar dilution method; type: functional; outline: as §1
[19] = tested on: Achromobacter xylosoxidans; test: Antibacterial activity against Achromobacter xylosoxidans CIP69598 in presence of 4 ug/ml clavulanic acid by agar dilution method; type: functional; outline: as §1
[20] = tested on: Achromobacter xylosoxidans; test: Antibacterial activity against Achromobacter xylosoxidans MER in presence of 4 ug/ml clavulanic acid by agar dilution method; type: functional; outline: as §1
[21] = tested on: Achromobacter xylosoxidans; test: Antibacterial activity against Achromobacter xylosoxidans LOL in presence of 4 ug/ml clavulanic acid by agar dilution method; type: functional; outline: as §1
[22] = tested on: Achromobacter xylosoxidans; test: Antibacterial activity against Achromobacter xylosoxidans DUC in presence of 4 ug/ml clavulanic acid by agar dilution method; type: functional; outline: as §1
Escherichia coli [23] = test: Antibacterial activity against Escherichia coli TOP10 in presence of 4 ug/ml clavulanic acid by agar dilution method; type: functional
Outline: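 Agar dilution MICs of β-lactams, with clavulanic acid held at a fixed 4 μg/ml alongside each β-lactam. Results were interpreted against CLSI guidelines. Strains were routinely grown in Trypticase soy broth at 37°C. The E. coli TOP10 host was tested, including TOP10 carrying a pBK-CMV clone of the chromosomal A. xylosoxidans CIP69598 class D β-lactamase gene.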

Escherichia coli [24] = test: Antibacterial activity against Escherichia coli TOP10 harboring recombinant p6S3 expressing beta lactamase OXA-114a in presence of 4 ug/ml clavulanic acid by agar dilution method; type: functional
Outline: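 Agar dilution MIC with clavulanic acid held at a fixed 4 μg/ml; interpreted per CLSI guidelines. Host E. coli TOP10 was electroporated with p6S3, a kanamycin-resistant pBK-CMV vector carrying a Sau3AI partial-digest fragment of A. xylosoxidans CIP69598 genomic DNA. Routine growth was in Trypticase soy broth at 37°C.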

[25] = tested on: Achromobacter xylosoxidans; test: Antibacterial activity against Achromobacter xylosoxidans TB1 in presence of 4 ug/ml clavulanic acid by agar dilution method; type: functional; outline: as §1

| Compound | MIC [1] | kcat [2] | MIC [3] | MIC [4] | MIC [5] | MIC [7] | MIC (Escherichia coli [8]) | MIC (Escherichia coli [9]) | further results |
| --- | --- | --- | --- | --- | --- | --- | --- | --- | --- |
| C[C@@H](O)[C@H]1C(=O)N2C(C(=O)O)=C(SCCNC=N)C[C@H]12 [IMIPENEM ANHYDROUS] | 4 µg/mL (≈ 13.4 µM) | > 0.1 s⁻¹ | 1 µg/mL (≈ 3.34 µM) | 1 µg/mL (≈ 3.34 µM) | 1 µg/mL (≈ 3.34 µM) | 4 µg/mL (≈ 13.4 µM) |  |  | Km [2]: > 2000 µM; Activity [6]: inactive |
| CC(C)(O/N=C(\C(=O)N[C@@H]1C(=O)N2C(C(=O)[O-])=C(C[n+]3ccccc3)CS[C@H]12)c1csc(N)n1)C(=O)O [CEFTAZIDIME] | 4 µg/mL (≈ 7.32 µM) | < 0.01 s⁻¹ | 4 µg/mL (≈ 7.32 µM) | 16 µg/mL (≈ 29.3 µM) | 8 µg/mL (≈ 14.6 µM) | 4 µg/mL (≈ 7.32 µM) | 0.06 µg/mL (≈ 0.11 µM) | 0.06 µg/mL (≈ 0.11 µM) |  |
| CO/N=C(\C(=O)N[C@@H]1C(=O)N2C(C(=O)O)=C(COC(C)=O)CS[C@H]12)c1csc(N)n1 [CEFOTAXIME] | > 64 µg/mL | < 0.01 s⁻¹ | > 64 µg/mL | > 64 µg/mL | > 64 µg/mL | > 64 µg/mL | 0.12 µg/mL (≈ 0.263 µM) | 0.25 µg/mL (≈ 0.549 µM) |  |
| CCN1CCN(C(=O)N[C@@H](C(=O)N[C@@H]2C(=O)N3[C@@H]2SC(C)(C)[C@@H]3C(=O)O)c2ccccc2)C(=O)C1=O [PIPERACILLIN] | 1 µg/mL (≈ 1.93 µM) | 0.5 s⁻¹ | 2 µg/mL (≈ 3.86 µM) | 1 µg/mL (≈ 1.93 µM) | 1 µg/mL (≈ 1.93 µM) | 4 µg/mL (≈ 7.73 µM) | 1 µg/mL (≈ 1.93 µM) | 4 µg/mL (≈ 7.73 µM) | Ratio [10]: 100; MIC (Escherichia coli [11]): 1 µg/mL; MIC [12]: 0.5 µg/mL; MIC [13]: 0.5 µg/mL; MIC (Escherichia coli [14]): 4 µg/mL; Ki [15]: 1 µM; MIC [16]: 4 µg/mL; MIC [17]: 1 µg/mL; MIC [18]: 0.5 µg/mL |
| CO/N=C(\C(=O)N[C@@H]1C(=O)N2C(C(=O)O)=C(COC(N)=O)CS[C@H]12)c1ccco1 [CEFUROXIME] | > 64 µg/mL |  | > 64 µg/mL | > 64 µg/mL | > 64 µg/mL | > 64 µg/mL | 2 µg/mL (≈ 4.71 µM) | 4 µg/mL (≈ 9.43 µM) |  |
| CO/N=C(\C(=O)N[C@@H]1C(=O)N2C(C(=O)[O-])=C(C[N+]3(C)CCCC3)CS[C@H]12)c1csc(N)n1 | 64 µg/mL (≈ 133 µM) |  | > 64 µg/mL | > 64 µg/mL | > 64 µg/mL | > 64 µg/mL |  | 0.12 µg/mL (≈ 0.25 µM) |  |
| CO[C@@]1(NC(=O)C(C(=O)O)c2ccc(O)cc2)C(=O)N2C(C(=O)O)=C(CSc3nnnn3C)CO[C@@H]21 (stereo not given in full) [MOXALACTAM] | 2 µg/mL (≈ 3.84 µM) |  | 2 µg/mL (≈ 3.84 µM) | 2 µg/mL (≈ 3.84 µM) | 2 µg/mL (≈ 3.84 µM) | 1 µg/mL (≈ 1.92 µM) | 1 µg/mL (≈ 1.92 µM) | 1 µg/mL (≈ 1.92 µM) |  |
| CC1(C)S[C@@H]2[C@H](NC(=O)Cc3ccccc3)C(=O)N2[C@H]1C(=O)O |  | 0.1 s⁻¹ |  |  |  |  |  |  | Ratio [10]: 10; Km [2]: 10 µM |
| CO[C@@]1(NC(=O)Cc2cccs2)C(=O)N2C(C(=O)O)=C(COC(N)=O)CS[C@@H]21 [CEFOXITIN] | > 64 µg/mL | < 0.01 s⁻¹ | > 64 µg/mL | > 64 µg/mL | > 64 µg/mL | > 64 µg/mL | 4 µg/mL (≈ 9.36 µM) | 4 µg/mL (≈ 9.36 µM) | Activity [6]: inactive |
| C[C@H]1[C@H](NC(=O)/C(=N\OC(C)(C)C(=O)O)c2csc(N)n2)C(=O)N1S(=O)(=O)O [AZTREONAM] | > 64 µg/mL |  | > 64 µg/mL | > 64 µg/mL | > 64 µg/mL | > 64 µg/mL |  |  |  |
| Cc1onc(-c2ccccc2)c1C(=O)N[C@@H]1C(=O)N2[C@@H]1SC(C)(C)[C@@H]2C(=O)O |  | < 0.01 s⁻¹ |  |  |  |  |  |  |  |
| CC(=O)OCC1=C(C(=O)O)N2C(=O)[C@@H](NC(=O)Cc3cccs3)[C@H]2SC1 [CEPHALOTHIN] | > 64 µg/mL | 0.5 s⁻¹ | 32 µg/mL (≈ 80.7 µM) | 32 µg/mL (≈ 80.7 µM) | 32 µg/mL (≈ 80.7 µM) | > 64 µg/mL | 2 µg/mL (≈ 5.04 µM) | 8 µg/mL (≈ 20.2 µM) | Ratio [10]: 30; Km [2]: 15 µM |
| CC1(C)S[C@@H]2[C@H](NC(=O)[C@H](C(=O)O)c3ccsc3)C(=O)N2[C@H]1C(=O)O [TICARCILLIN] | 4 µg/mL (≈ 10.4 µM) | 0.1 s⁻¹ | 1 µg/mL (≈ 2.6 µM) | 1 µg/mL (≈ 2.6 µM) | 1 µg/mL (≈ 2.6 µM) | > 64 µg/mL | 2 µg/mL (≈ 5.2 µM) | 4 µg/mL (≈ 10.4 µM) | Ratio [10]: 2.5; MIC [19]: 4 µg/mL; MIC [20]: 1 µg/mL; MIC [21]: > 64 µg/mL; Km [2]: 40 µM; MIC [22]: 1 µg/mL; MIC (Escherichia coli [23]): 2 µg/mL; MIC (Escherichia coli [24]): 4 µg/mL; MIC [25]: 1 µg/mL |
| CC1(C)S[C@@H]2[C@H](NC(=O)[C@H](N)c3ccc(O)cc3)C(=O)N2[C@H]1C(=O)O [AMOXICILLIN] | 16 µg/mL (≈ 43.8 µM) |  | 8 µg/mL (≈ 21.9 µM) | 2 µg/mL (≈ 5.47 µM) | 1 µg/mL (≈ 2.74 µM) | > 64 µg/mL | 2 µg/mL (≈ 5.47 µM) | 16 µg/mL (≈ 43.8 µM) | MIC [19]: 4 µg/mL; MIC [20]: 1 µg/mL; MIC [21]: 8 µg/mL; MIC [22]: 1 µg/mL; MIC (Escherichia coli [23]): 2 µg/mL; MIC (Escherichia coli [24]): 16 µg/mL; MIC [25]: 8 µg/mL |
